Experimental data pooled from the literature.
Compare with care: the assays were run in different laboratories.
Target: MAP kinase-activated protein kinase 2 (MAPKAPK2, Homo sapiens, UniProt P49137)

`O=C(c1ccc(Nc2ncc(Cl)c(-c3ccc(Cl)s3)n2)cc1)N1CCC(N2CCCC2)CC1` gave a remaining binding of 100% (binding, competition with immobilised ligand; 1 µM).
The remaining binding of `COc1cnc(Nc2cccc(S(N)(=O)=O)c2)nc1N1CCN(c2ccccc2)C(=O)C1` is reported as 100% (binding, competition with immobilised ligand; 1 µM).
The remaining binding of `O=C(c1ccc(Nc2nccc(-c3cc4ccccc4s3)n2)cc1)N1CCC(N2CCCC2)CC1` is reported as 100% (binding, competition with immobilised ligand; 1 µM).
For `O=C(NCC1CCOCC1)c1n[nH]cc1NC(=O)c1c(F)cccc1F`, the remaining binding was 66% (binding, competition with immobilised ligand; 1 µM).
With `C[C@@H]1CN(c2ccc3ncc(-c4ccc5[nH]nc(C6CC6)c5c4)n3n2)C[C@H](C)O1` the remaining binding was 89% (binding, competition with immobilised ligand; 0.5 µM).
`CN(C)c1nccc(-c2cnn3ncccc23)n1` gave a remaining binding of 100% (binding; 1 µM).
`COc1cnc(Nc2cccc(S(N)(=O)=O)c2)nc1N1CCN(c2ccccc2)CC1` has a remaining binding of 100% (binding, competition with immobilised ligand; 1 µM).
With `CN(C)c1ncc(F)c(-c2cnn3ncccc23)n1` the remaining binding was 100% (binding; 1 µM).
`c1cncc(-c2cccc(Nc3nccc(NC4CCCCC4)n3)c2)c1` has a remaining binding of 100% (binding, competition with immobilised ligand; 10 µM).
The remaining binding of `COCCOc1nc(-c2ccc(Cl)nc2)nc2c1CN(C(=O)c1ncn3ccccc13)CC2` is reported as 73% (cell-free assay, competition with immobilised ligand; 0.1 µM).
`O=C(NCCCN1CCOCC1)c1ccc(Nc2nccc(-c3cc4ccccc4s3)n2)cc1` gave a remaining binding of 100% (binding, competition with immobilised ligand; 1 µM).
With `COc1ccc2c(O[C@@H]3C[C@H]4C(=O)N[C@]5(C(=O)O)CC5/C=C\CCCCC[C@H](NC(=O)OC5CCCC5)C(=O)N4C3)cc(-c3csc(NC(=O)C(C)C)n3)nc2c1C` (some centres unmarked) the remaining binding was 60% (cell-free assay, competition with immobilised ligand; 1 µM).
With `COc1ncc2cc3ccccc3nc2c1C#N` the remaining binding was 100% (cell-free assay, competition with immobilised ligand; 5 µM).
With `Cn1nc(C(F)(F)F)cc1-c1cnc(N2CCc3cc(S(=O)(=O)Nc4c(F)cc(Cl)cc4F)cc(N4CCCC4=O)c32)nc1` the remaining binding was 73% (cell-free assay, competition with immobilised ligand; 1 µM).
The remaining binding of `CN(CCCC(F)(F)F)c1nccc(-c2cnn3ncccc23)n1` is reported as 100% (binding; 1 µM).
`CNCc1ccccc1-c1csc([C@H](C)Nc2nc(C)nc3cc(OC)c(OC)cc23)c1` has a remaining binding of 80% (cell-free assay, competition with immobilised ligand; 1 µM).
For `CCN1CCN(Cc2ccc(C(=O)Nc3ccc(C)c(Oc4ccc5c(c4)CC(=O)N5)c3)cc2C(F)(F)F)CC1`, the remaining binding was 100% (binding, competition with immobilised ligand; 1 µM).
With `CNC(=O)Nc1ccc2c(c1)[C@@]1(CC2)OC(=O)N(CC(=O)N(Cc2ccc(F)cc2)[C@@H](C)C(F)(F)F)C1=O` the remaining binding was 100% (cell-free assay, competition with immobilised ligand; 1 µM).
With `C[C@@H](c1ccc(-n2cnc3c(N)ncnc32)cc1)N1CCc2nn(C)c(Cc3ccccc3)c2C1=O` the remaining binding was 49% (binding, competition with immobilised ligand; 0.1 µM).
For `O=C(NS(=O)(=O)c1ccc(NCC2CCOCC2)c([N+](=O)[O-])c1)c1ccc(N2CCN(Cc3ccc(C(F)(F)F)cc3-c3ccc(Cl)cc3)CC2)cc1Oc1cnc2[nH]ccc2c1`, the remaining binding was 81% (cell-free assay, competition with immobilised ligand; 1 µM).
The remaining binding of `N[C@@H]1CCN(c2nccc(-c3cnn4ncccc34)n2)C1` is reported as 100% (binding; 1 µM).
For `CN([C@@H]1CCc2c(CC(=O)O)c3ccccc3n2C1)S(=O)(=O)c1ccc(F)cc1`, the remaining binding was 100% (cell-free assay, competition with immobilised ligand; 1 µM).
For `CN(c1nccc(-c2cnn3ncccc23)n1)C1CC1`, the remaining binding was 83% (binding; 1 µM).
